Sampled rows, rich in hits. Any-hit rate of the full collection: about 4%.
S1P3 antag = blocks the human S1P3 receptor; inhibition, % at 4.98 µM; CHO S1P3 NFAT-BLA reporter, FRET fluorescence, antagonist mode; 170,000 tested, 0.27% active;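 active = inhibition above the plate cutoff, the mean inhibition of test wells on that plate plus 3 SD, cut at about 28% in these data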;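 note: cells challenged with S1P at its EC80 of 0.8 µM; blue over green emission ratio from cleaved BLA substrate after 4 h stimulation; 0% = S1P-stimulated wells and 100% = unstimulated DMSO-only wells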
Hsp70 act = transcriptional activators of Hsp70; activation, % at 10 µM; HeLa Hsp70 promoter luciferase reporter, luminescence; scaled: vehicle 0, proteasome-inhibitor control 100%; AID 1203; 200,000 tested, 0.04% active;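 active = activation above the mean across all tested compounds plus 3 SD, cutoff set per campaign, cut at about 5.5% in these data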;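 note: 100% = MG132 at 30 µM as the positive control and 0% = DMSO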
CHOP inhibitor = CHOP inhibition in unfolded protein response; CHO-K1 CHOP-promoter luciferase, tunicamycin-induced, 15-18 h; inhibition, % at 10 µM; 220,000 tested, 3.8% active; AID 2732;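 active = compounds that reduced the stress-induced luciferase reporter signal by more than about 70% of percent inhibition, limit read from the data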;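 note: 0% = tunicamycin plus vehicle and 100% = wells without tunicamycin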
Mdm2 ligase inh = blocks human Mdm2 ubiquitin ligase activity; signal enhancement, % at 5 µM; 210,000 tested, 0.11% active; AID 1230; Q00987; cell-based MDM2 ubiquitination luciferase reporter, 2 h; 0 = plate control, 100 = twice control, blank-subtracted;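 active = signal enhancement of 30% or more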;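 note: luminescence tracks abundance of the self-degrading MDM2-luciferase fusion protein; higher signal means inhibition of MDM2 E3 ligase activity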
Target sequence (Q00987 whole entry, looked up, the tested form may be a part): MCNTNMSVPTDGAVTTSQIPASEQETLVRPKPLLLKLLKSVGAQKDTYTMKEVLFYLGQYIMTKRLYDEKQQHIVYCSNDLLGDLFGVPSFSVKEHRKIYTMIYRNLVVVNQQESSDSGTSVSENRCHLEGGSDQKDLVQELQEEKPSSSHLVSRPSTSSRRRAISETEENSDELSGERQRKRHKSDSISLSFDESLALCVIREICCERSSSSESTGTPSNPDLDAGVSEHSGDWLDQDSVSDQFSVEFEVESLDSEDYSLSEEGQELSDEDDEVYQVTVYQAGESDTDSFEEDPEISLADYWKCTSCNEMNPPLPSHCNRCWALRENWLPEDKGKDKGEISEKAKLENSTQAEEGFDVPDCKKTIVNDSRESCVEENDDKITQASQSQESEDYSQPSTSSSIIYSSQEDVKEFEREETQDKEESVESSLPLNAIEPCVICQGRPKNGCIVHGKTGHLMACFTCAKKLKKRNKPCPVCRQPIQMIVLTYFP
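test system = mammalian cells stably expressing self-ubiquitinating, self-degrading MDM2 E3–luciferase fusion | quantity = 2000 cells/well | incubation = cell settling 4 h, compound treatment 2 h, both 37 °C | signal = luminescence with SteadyLite reagent, 15 min at room temperature | evaluation = % enhancement relative to plate controls after blank subtraction | benchmarks = plate controls and plate blanks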
Starred values were filed as active, the others as inactive.

How did CN(CC(=O)NCc1ccco1)S(=O)(=O)c1ccc2c(c1)c(=O)n(C)c(=O)n2C do in these assays?
S1P3 antag: -15; CHOP inhibitor: -2; Mdm2 ligase inh: -12

How did Cc1ccc(Nc2nc(-c3ccc(S(=O)(=O)N4CCOCC4)cc3)cs2)cc1Cl do in these assays?
S1P3 antag: 0; Hsp70 act: 0; CHOP inhibitor: 88*; Mdm2 ligase inh: -10

Results for O=C(OCc1ccc(Cl)cc1)c1cnccn1 ?
Hsp70 act: 0; CHOP inhibitor: 82*; Mdm2 ligase inh: -17

Results for Cc1cc(N=Cc2c(O)n(-c3ccc4c(c3)OCO4)c(=O)c3ccccc23)ccn1 ?
S1P3 antag: -17; Hsp70 act: 0; CHOP inhibitor: 94*; Mdm2 ligase inh: -30

How did O=C(Cc1cccc2ccccc12)N/N=C1\CCCc2ccccc21 do in these assays?
Hsp70 act: 0; CHOP inhibitor: 92*; Mdm2 ligase inh: -18

What do the screens show for `C[C@H](Cc1ccccc1)Nc1ncnc2c1ncn2[C@@H]1O[C@H](CO)[C@H](O)C1O` (some centres not stated)?
CHOP inhibitor: 23

What do the screens show for `O=C(c1cccnc1)C1CCCN(Cc2nc(Cc3ccccc3)no2)C1` (configuration not stated)?
S1P3 antag: -7; Hsp70 act: 0; CHOP inhibitor: 2; Mdm2 ligase inh: -4

Results for CCc1ccc(NC(=S)Nc2cccc3cnccc23)cc1 ?
S1P3 antag: -16; Hsp70 act: 0; CHOP inhibitor: 23; Mdm2 ligase inh: -4

How did Cc1ccc2nc(-c3ccc(NC(=O)CN(c4ccccc4C)S(C)(=O)=O)cc3)sc2c1 do in these assays?
Hsp70 act: 0; CHOP inhibitor: 70*; Mdm2 ligase inh: -12

What do the screens show for `O=C(CCc1ccccc1)NNC(=S)NC(=O)c1ccccc1`?
Hsp70 act: 0; CHOP inhibitor: 59; Mdm2 ligase inh: -1

What do the screens show for `Cc1cc(C)c(NC(=O)CSc2nnc(-c3ccccn3)n2N)c(Cl)c1`?
S1P3 antag: 5; CHOP inhibitor: 9; Mdm2 ligase inh: -3

What do the screens show for `Cc1occc1-c1nnc(SCC(=O)c2ccc(F)cc2)n1Cc1ccco1`?
S1P3 antag: 15; Hsp70 act: 0; CHOP inhibitor: 42; Mdm2 ligase inh: -15

What do the screens show for `CCC(=O)N=c1sc2cc(F)cc(F)c2n1C`?
S1P3 antag: -32; Hsp70 act: 0

How did COCCNC(=O)Nc1ccc2nc(-c3cccs3)c(-c3cccs3)nc2c1 do in these assays?
Hsp70 act: 0; CHOP inhibitor: 47; Mdm2 ligase inh: -8

How did O=C1NN=C(c2ccc(Br)cc2)CC1c1ccc(Cl)cc1 (configuration not stated) do in these assays?
S1P3 antag: -5; Hsp70 act: 0; CHOP inhibitor: 91*; Mdm2 ligase inh: -26

How did O=C(CNS(=O)(=O)c1cccc(Cl)c1)Nc1ccc(-c2nc3ccccc3s2)cc1 do in these assays?
S1P3 antag: 8; Hsp70 act: 0; CHOP inhibitor: 51; Mdm2 ligase inh: -16

How did O=C(OCc1csc(Nc2ccccc2)n1)c1ccc(Cl)cc1 do in these assays?
S1P3 antag: -4; Hsp70 act: 0; CHOP inhibitor: 74*; Mdm2 ligase inh: -10

What do the screens show for `CCOc1ccc(N2C(=O)S/C(=C\c3cc(OC)c(OC)c(OC)c3)C2=O)cc1`?
S1P3 antag: 4; CHOP inhibitor: 40; Mdm2 ligase inh: -8

Results for O=C(CNc1ccc2ccccc2c1)N/N=C/c1ccc([N+](=O)[O-])o1 ?
S1P3 antag: 4; Hsp70 act: -1; CHOP inhibitor: 99*; Mdm2 ligase inh: -3

What do the screens show for `S=c1[nH]nc(C2CCCCC2)n1/N=C/c1ccccn1`?
S1P3 antag: -4; Hsp70 act: 0; CHOP inhibitor: 11; Mdm2 ligase inh: 0

Results for O=C(Nc1cccc(C(F)(F)F)c1)N(Cc1ccc(Cl)cc1)CC(O)C(F)(F)F (configuration not stated) ?
Hsp70 act: 0; CHOP inhibitor: 74*; Mdm2 ligase inh: -5

How did N#CC1=C(SCC(=O)NC23CC4CC(CC(C4)C2)C3)NC(=O)C(C#N)C12CCCCC2 (configuration not stated) do in these assays?
S1P3 antag: -22; Hsp70 act: 0; CHOP inhibitor: 85*; Mdm2 ligase inh: -4

What do the screens show for `C/C(=N\Nc1cc(C)nc(-c2ccccc2O)n1)c1ccccc1`?
S1P3 antag: 0; Hsp70 act: 0; CHOP inhibitor: 44; Mdm2 ligase inh: -8

How did CCCCn1c(=O)[nH]c(=O)c2c1nc(-c1ccc(CC)c([N+](=O)[O-])c1)n2C do in these assays?
S1P3 antag: -5; Hsp70 act: 0; CHOP inhibitor: 76*; Mdm2 ligase inh: 10

How did O=C(CCNS(=O)(=O)c1cccc2nonc12)NCCc1ccc(Cl)cc1 do in these assays?
Hsp70 act: 0; CHOP inhibitor: 76*; Mdm2 ligase inh: -8

Screening data from PubChem BioAssay.
